The test concerns S49. As to the kind of experiment: In vitro biological activity against accumulation of cAMP in S49 cells as relative activity expressed as ratio of KA for isoproterenol to KA for the compound. It counts as functional, Mus musculus. The method, boiled down:
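Wild-type S-49 mouse lymphoma cells resuspended at 2–2.5 × 10^6/mL in DME (13.3 g/L), 20 mM Hepes pH 7.4, 0.1% BSA. Preincubated 10 min at 37 °C without drug, then 6 min with compound; stopped on ice, pellets boiled, cAMP measured by competitive binding. K_A taken from cAMP vs log concentration; ratio uses isoproterenol K_A run at the same time. Each K_A averages ≥3 determinations, each in triplicate.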
Turning to `CC(CCCCC(=O)Nc1ccc(C(F)(F)F)cc1)NCC(O)c1ccc(O)c(O)c1.Cl` (stereo unspecified), the Relative activity is recorded as 11000. Take `CCCCc1ccc(NC(=O)CCCCC(C)NCC(O)c2ccc(O)c(O)c2)cc1.Cl` (stereo unspecified): the Relative activity is listed as 3200. As for `Cc1ccc(N(C)C(=O)CCCCC(C)NCC(O)c2ccc(O)c(O)c2)cc1.Cl` (stereo unspecified), the Relative activity is 73. On to `COc1ccc(NC(=O)CCCCC(C)NCC(O)c2ccc(O)c(O)c2)cc1.Cl` (stereo unspecified), for which the Relative activity is on record as 3.1. In the case of `CC(CCCCC(=O)Nc1ccccc1C(F)(F)F)NCC(O)c1ccc(O)c(O)c1.Cl` (stereo unspecified) it was 0.00025; in that of `Cc1ccc(NC(=O)CCC(C)NCC(O)c2ccc(O)c(O)c2)cc1.Cl` (stereo unspecified), 0.71; in that of `CC(CCCC(=O)O)NCC(O)c1ccc(O)c(O)c1` (stereo unspecified), 0.00068. Take `CC(CCC(=O)O)NCC(O)c1ccc(O)c(O)c1` (stereo unspecified): the Relative activity was found to be 0.00016. On to `CCCCNC(=O)CCCCC(C)NCC(O)c1ccc(O)c(O)c1.Cl` (stereo unspecified), for which the Relative activity was determined as 0.25.

In the case of `CC(CCCCCC(=O)O)NCC(O)c1ccc(O)c(O)c1` (stereo unspecified), the Relative activity was determined as 0.00083. In the case of `CC(CCCCC(=O)NC1CCCCC1)NCC(O)c1ccc(O)c(O)c1.Cl` (stereo unspecified) it was 0.17; in that of `CC(CCCCC(=O)O)NCC(O)c1ccc(O)c(O)c1` (stereo unspecified), 0.00097. The value for `Cc1ccc(NC(=O)CCCC(C)NCC(O)c2ccc(O)c(O)c2)cc1.Cl` (stereo unspecified) was 0.36; that for `CC(CCCCC(=O)Nc1cccc(C(F)(F)F)c1)NCC(O)c1ccc(O)c(O)c1.Cl` (stereo unspecified) was 0.98.

Turning to `Cc1ccc(NC(=O)CCCCC(C)NCC(O)c2ccc(O)c(O)c2)cc1.Cl` (stereo unspecified), the Relative activity is reported as 54. `Cc1ccc(NC(=O)CCCCCC(C)NCC(O)c2ccc(O)c(O)c2)cc1.Cl` (stereo unspecified): the Relative activity is given as 0.11.

Source of the values: ChEMBL document CHEMBL1122508, “Conjugates of catecholamines. 1. N-alkyl-functionalized carboxylic acid congeners and amides related to isoproterenol” (1983).
